Measured values collected from several papers.
Each line is one published result; the experiments were not run side by side.
1-deoxy-D-xylulose 5-phosphate reductoisomerase: 1-deoxy-D-xylulose 5-phosphate reductoisomerase (Mycobacterium tuberculosis, UniProt P9WNS1)
ENAH: Protein enabled homolog (ENAH, UniProt Q8N8S7)
DPP4: Dipeptidyl peptidase 4 (DPP4, Homo sapiens, UniProt P27487)
pknB: Serine/threonine-protein kinase PknB (pknB, Mycobacterium tuberculosis, UniProt P9WI81)

SMILES | target | assay | conditions | endpoint | value
CC(=O)N(O)CCC(c1ccc2c(c1)OCO2)P(=O)(O)O (stereo not shown) | 1-deoxy-D-xylulose 5-phosphate reductoisomerase | enzyme activity, inhibitor, absorbance | pH 7.5 | IC50 | 1.5 µM
CC(=O)N[C@@H](CO)C(=O)N[C@@H](Cc1ccccc1)C(=O)N[C@@H](CCC(=O)O)C(=O)N[C@@H](Cc1ccccc1)C(=O)N1CCC[C@H]1C(=O)N1CCC[C@H]1C(=O)N1CCC[C@H]1C(=O)N1CCC[C@H]1C(=O)N[C@H](C(=O)N[C@@H](CCC(=O)O)C(=O)N[C@@H](CC(=O)O)C(=O)N[C@@H](CCC(=O)O)C(=O)N[C@@H](CC(C)C)C(N)=O)[C@@H](C)O | ENAH | binding, fluorescence | – | Kd | 13 µM
CC(C)[C@H](N)C(=O)N1CCC[C@H]1C(=O)N[C@H](C(=O)N1CCC[C@H]1C(=O)N[C@@H](CCCCN)C(=O)O)C(C)C | DPP4 | enzyme activity, inhibitor, absorbance | pH 8 | IC50 | 104 µM
CC(C)(C)OC(=O)N1CCN(c2ccc(Nc3nccc(-c4ccccc4)n3)cc2C(F)(F)F)CC1 | pknB | cell-free assay, inhibitor | – | Ki | > 5.9 µM
CC(C)[C@H](N)C(=O)N1CCC[C@H]1C(=O)N[C@H](C(=O)N1CCC[C@H]1C(=O)N[C@@H](CO)C(=O)O)C(C)C | DPP4 | enzyme activity, inhibitor, absorbance | pH 8 | IC50 | 92.9 µM
CC(=O)N(O)CCC(c1ccc(-c2cccnc2)cc1)P(=O)(O)O (stereo not shown) | 1-deoxy-D-xylulose 5-phosphate reductoisomerase | enzyme activity, inhibitor, absorbance | pH 7.5 | IC50 | 0.8 µM
COc1cccc(-c2ccnc(Nc3ccc(N4CCN(C(=O)OC(C)(C)C)CC4)c(C(F)(F)F)c3)n2)c1 | pknB | cell-free assay, inhibitor | – | Ki | > 5.9 µM
CC(C)C[C@H](NC(=O)[C@@H]1CCCN1C(=O)[C@@H](NC(=O)[C@@H]1CCCN1C(=O)[C@@H](N)C(C)C)C(C)C)C(=O)O | DPP4 | enzyme activity, inhibitor, absorbance | pH 8 | IC50 | 130 µM
CC(=O)N(O)CCC(c1cc2ccccc2o1)P(=O)(O)O (stereo not shown) | 1-deoxy-D-xylulose 5-phosphate reductoisomerase | enzyme activity, inhibitor, absorbance | pH 7.5 | IC50 | 9.6 µM
CC(=O)N[C@@H](Cc1ccccc1Cl)C(=O)N1CCC[C@H]1C(=O)N1CCC[C@H]1C(=O)N1CCC[C@H]1C(=O)N1CCC[C@H]1C(=O)N[C@H](C(=O)N[C@@H](CCC(=O)O)C(=O)N[C@@H](CC(=O)O)C(=O)N[C@@H](CCC(=O)O)C(=O)N[C@@H](C)C(N)=O)[C@@H](C)O | ENAH | binding, fluorescence | – | Kd | 3.5 µM
